19 compounds from ChEMBL document CHEMBL4138074, “(Indolylalkyl)piperidine carbamates as inhibitors of fatty acid amide hydrolase (FAAH)” (Medchemcomm, 2017) can be followed below.

Data set [1] can be described thus: Metabolic stability in rat liver S9 fractions assessed as parent compound remaining in presence of NADPH incubated fro 30 mins by HPLC and MS-detection based method. The following applies: read-out: Stability. Type of data set: ADME, subcellular, S9 fraction. In short, it runs like this:
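Compound incubated with rat liver S9 fraction plus cofactor NADPH for 30 min. Parent remaining measured by reversed-phase HPLC with MS detection and expressed as percent of parent. Mean ± SD of three independent determinations.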

Data set [2] has as its target T1, Fatty-acid amide hydrolase 1 (Rattus norvegicus, UniProt P97612).
T1 sequence (P97612 whole entry): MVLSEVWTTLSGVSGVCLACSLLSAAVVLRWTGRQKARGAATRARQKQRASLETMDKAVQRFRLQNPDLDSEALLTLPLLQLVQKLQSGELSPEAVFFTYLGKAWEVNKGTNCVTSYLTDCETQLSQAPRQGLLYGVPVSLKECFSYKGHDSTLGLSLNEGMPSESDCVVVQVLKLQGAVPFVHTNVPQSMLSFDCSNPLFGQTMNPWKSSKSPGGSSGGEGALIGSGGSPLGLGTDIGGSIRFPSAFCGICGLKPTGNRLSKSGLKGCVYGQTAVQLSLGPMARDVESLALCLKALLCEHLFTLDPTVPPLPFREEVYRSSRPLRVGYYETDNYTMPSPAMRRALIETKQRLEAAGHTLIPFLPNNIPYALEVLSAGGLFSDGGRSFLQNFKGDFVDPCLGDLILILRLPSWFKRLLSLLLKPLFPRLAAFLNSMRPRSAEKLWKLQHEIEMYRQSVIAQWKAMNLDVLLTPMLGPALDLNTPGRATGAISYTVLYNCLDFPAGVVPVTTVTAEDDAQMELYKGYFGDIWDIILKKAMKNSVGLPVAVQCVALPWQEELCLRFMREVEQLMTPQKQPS
Kind of data set: Inhibition of FAAH in rat brain microsomes assessed as reduction in enzyme-mediated 4-pyren-1-ylbutanoic acid release using N-(2-hydroxyethyl)-4-pyren-1-ylbutanamide as substrate incubated fro 60 mins by reversed phase HPLC method. A digest of the protocol: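 Rat brain microsomes as enzyme source; fluorogenic substrate N-(2-hydroxyethyl)-4-pyren-1-ylbutanamide, with Triton X-100 in the incubation buffer to solubilize substrate and stabilize the membrane-bound enzyme. Incubation 60 min. Released 4-pyren-1-ylbutanoic acid quantified by reversed-phase HPLC with fluorescence detection, using 6-pyren-1-ylhexanoic acid as internal standard. Product is compared with and without inhibitor. IC50 is the mean of at least two independent determinations.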

A short description of data set [3]: Metabolic stability in porcine blood plasma assessed as parent compound remaining incubated fro 30 mins by HPLC and MS-detection based method. Type of data set: ADME, cell-free, Sus scrofa. The note with it: pig, read-out: Stability. A digest of the protocol: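 Porcine blood plasma incubation, 30 min. Remaining parent quantified by reversed-phase HPLC with MS detection and reported as percent remaining. Mean ± SD, n = 3 independent determinations.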

Each structure is given as a SMILES string.

For `O=C(Oc1ccccc1)N1CCC(CCn2ccc3ccc(F)cc32)CC1`, the figures for the remaining at 0.5 h in data set [1] and in data set [3] were 82% and 93%, respectively. Also, the IC50 in data set [2] stood at 46 nM.

Take `O=C(Oc1ccccc1)N1CCN(CCn2ccc3ccncc32)CC1`: in data set [2], the IC50 was 310 nM.

For the compound `O=C(Oc1ccccc1)N1CCC(Cn2ccc3ccccc32)CC1`, the remaining at 0.5 h turned out to be 63% in data set [1] and 93% in data set [3]. For the same compound, the IC50 in data set [2] was found to be 9800 nM. Take `Cc1ccc2c(ccn2CCC2CCN(C(=O)Oc3ccccc3)CC2)c1`: in data set [2], the IC50 was found to be 700 nM. In the case of `CN(CCCCCn1ccc2ccc(F)cc21)C(=O)Oc1ccccc1`, the remaining at 0.5 h in data set [1] was 65%; in data set [3] it was 93%. The IC50 in data set [2] stood at 1600 nM. As for `O=C(Oc1ccccc1)N1CCN(CCn2ccc3cnccc32)CC1`, the IC50 in data set [2] came to 790 nM. Still for that read-out and setting: in the case of `O=C(Oc1ccccc1)N1CCC(CCn2ccc3cc(Cl)ccc32)CC1` it was 410 nM; in that of `O=C(Oc1ccccc1)N1CCC(CCn2ccc3cc(F)ccc32)CC1`, 130 nM; in that of `N#Cc1ccc2c(ccn2CCC2CCN(C(=O)Oc3ccccc3)CC2)c1`, 970 nM. With `O=C(Oc1ccccc1)N1CCC(CCCn2ccc3ccccc32)CC1`, the remaining at 0.5 h in data set [1] was 80%; in data set [3], 93%. In addition, the half-inhibitory concentration (IC50) in data set [2] worked out at 570 nM. For `O=C(Oc1ccccc1)N1CCN(CCn2ccc3cccnc32)CC1`, in data set [2], the IC50 came to 200 nM. On to `O=C(Oc1ccccc1)N1CCC(CCCCn2ccc3ccccc32)CC1`, for which the remaining at 0.5 h in data set [1] worked out at 78%; in data set [3], 87%. The IC50 in data set [2] was determined as 180 nM. Take `O=C(Oc1ccccc1)N1CCC(CCn2ccc3ccccc32)CC1`: the remaining at 0.5 h in data set [1] is 87%; in data set [3], 94%. Further, the IC50 in data set [2] came out at 110 nM.

`O=C(Oc1ccccc1)N1CCN(CCn2ccc3ccc(F)cc32)CC1`: in data set [2], the IC50 came out at 180 nM. With `O=C(Oc1ccccc1)N1CCC(CCn2c3ccccc3c3ccccc32)CC1`, the half-maximal inhibitory concentration (IC50) in data set [2] was determined as 410 nM.

As for `O=C(Oc1ccccc1)N1CCC(CCn2ccc3c(F)cccc32)CC1`, the IC50 in data set [2] is 110 nM.

In the case of `COc1ccc2c(ccn2CCC2CCN(C(=O)Oc3ccccc3)CC2)c1`, the IC50 in data set [2] came to 360 nM.

Turning to `O=C(Oc1ccccc1)N1CCC(CCn2ccc3ncccc32)CC1`, the IC50 in data set [2] is 1700 nM.

`O=C(Oc1ccccc1)N1CCC(CCn2ccc3cccc(F)c32)CC1`: in data set [2], the IC50 came to 52 nM.
